By ΔTm is commonly meant the change in melting temperature against a reference sample.

The text below walks through data of ChEMBL document CHEMBL1155073, “Molecular recognition of a DNA:RNA hybrid: sub-nanomolar binding by a neomycin-methidium conjugate” (Bioorg Med Chem Lett, 2008).

Assay [1] in a line: Binding affinity to synthetic poly(dA-dT):poly(dA-dT) DNA:DNA duplex assessed as association constant at 20 degC. A digest of the protocol:
(§1)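 Apparent association constant is estimated from the UV/CD melting-temperature shift (Eq. 1). Binding stoichiometry n comes from fluorescence titrations, duplex melting enthalpy from DSC, and free ligand is taken as half the total. The value is extrapolated to 20 °C by integrated van't Hoff using dilution-corrected excess-site ITC enthalpies (15, 20, 25 °C) and derived ΔCp. Buffer: 10 mM sodium cacodylate, 0.5 mM EDTA, 100 mM NaCl, pH 5.5.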

Assay [2] can be described thus: Binding affinity to synthetic poly(dA):poly(rU) DNA:RNA hybrid assessed as association constant at 20 degC. A digest of the protocol:
as §1

Assay [3] in a line: Binding affinity to synthetic poly(dA):poly(rU) DNA:RNA hybrid assessed as melting temperature at 2.2 uM. A digest of the protocol:
(§2)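 Thermal denaturation of each nucleic acid (20 µM/bp) with ligand at 2.2 µM, with melting temperatures read from UV and CD melting profiles. ΔTm is taken against the ligand-free Tm0.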

Assay [4] in a line: Binding affinity to synthetic poly(rA):poly(rU) RNA:RNA duplex assessed as melting temperature at 2.2 uM. A digest of the protocol:
as §2

The nature of assay [5]: Binding affinity to synthetic poly(dA-dT):poly(dA-dT) DNA: DNA duplex assessed as melting temperature at 2.2 uM. The method in brief:
as §2

Assay [6] can be described thus: Binding affinity to synthetic poly(rA):poly(rU) RNA duplex assessed as association constant at 20 degC.
The nature of assay [7]: Binding affinity to synthetic poly(rA):poly(rU) DNA:RNA hybrid assessed as association constant at 20 degC. The method in brief: as §1
Assay [8] is described as follows: Binding affinity to synthetic A-site RNA assessed as melting temperature at 2.2 uM. A digest of the protocol: as §2
Assay [9] can be described thus: Binding affinity to synthetic poly(dA):poly(dT) DNA:DNA duplex assessed as change in melting temperature at 2.2 uM. The method in brief: as §2
A short description of assay [10]: Binding affinity to synthetic A-site RNA assessed as change in melting temperature at 2.2 uM. The method in brief:
as §2

Assay [11] can be described thus: Binding affinity to synthetic poly(rA):poly(dT) DNA:RNA hybrid assessed as change in melting temperature at 2.2 uM. A digest of the protocol: as §2
A short description of assay [12]: Binding affinity to synthetic poly(dA):poly(dT) DNA:DNA duplex assessed as melting temperature at 2.2 uM. The method in brief: as §2
Assay [13] can be described thus: Binding affinity to synthetic poly(dA):poly(rU) DNA:RNA hybrid assessed as change in melting temperature at 2.2 uM. A digest of the protocol: as §2
In assay [14] the test system is DNA. Briefly: Binding affinity to calf thymus DNA assessed as change in melting temperature at 2.2 uM. The conditions noted are these: Bos taurus. The class given is nucleic-acid assay. A digest of the protocol:
as §2

A short description of assay [15]: Binding affinity to synthetic poly(rA):poly(rU) RNA:RNA duplex assessed as change in melting temperature at 2.2 uM. A digest of the protocol:
as §2

Assay [16] is described as follows: Binding affinity to synthetic poly(dA-dT):poly(dA-dT) DNA:DNA duplex assessed as change in melting temperature at 2.2 uM. A digest of the protocol:
as §2

Assay [17] concerns DNA. Briefly: Binding affinity to calf thymus DNA assessed as melting temperature at 2.2 uM. As to conditions: Bos taurus. The class given is nucleic-acid assay. The method in brief: as §2
Assay [18] can be described thus: Binding affinity to synthetic poly(dG):poly(dC) DNA:DNA duplex assessed as melting temperature at 2.2 uM. A digest of the protocol:
as §2

Assay [19] can be described thus: Binding affinity to synthetic poly(rA):poly(dT) DNA:RNA hybrid assessed as melting temperature at 2.2 uM. The method in brief: as §2
A short description of assay [20]: Binding affinity to synthetic poly(dA):2poly(dT) DNA:DNA duplex assessed as melting temperature at 2.2 uM. The method in brief:
as §2

Assay [21] can be described thus: Binding affinity to synthetic poly(dA): 2poly(dT) DNA:DNA duplex assessed as change in melting temperature at 2.2 uM. The method in brief: as §2

Consider `NC[C@@H]1O[C@H](O[C@H]2[C@@H](O)[C@H](O[C@@H]3[C@@H](O)[C@H](N)C[C@H](N)[C@H]3O[C@H]3O[C@H](CN)[C@@H](O)[C@H](O)[C@H]3N)O[C@@H]2CO)[C@H](N)[C@@H](O)[C@@H]1O`, for which the Ka in assay [1] was found to be 7 ×10⁴ /M; in assay [2], 9.9 ×10⁶ /M; in [6], 2.6 ×10⁷ /M. Besides, the results for the Tm in [3], in assay [4] and in assay [5] were 65.8 °C, 64.7 °C and 62.9 °C, respectively.
For `CC[n+]1c(-c2ccccc2)c2cc(N)ccc2c2ccc(N)cc21`, the Ka in [7] came out at 1.8 ×10⁶ /M; in assay [1], 2 ×10⁵ /M; in assay [2], 9.3 ×10⁶ /M. Also, the Tm in assay [3] stood at 61.8 °C; in [4] it was 64.2 °C; in assay [5] it was 63.2 °C.
As for `C[n+]1c(-c2ccc(C(=O)NCCSC[C@H]3O[C@@H](O[C@@H]4[C@@H](O)[C@H](N)C[C@H](N)[C@H]4O[C@H]4O[C@H](CN)[C@@H](O)[C@H](O)[C@H]4N)[C@H](O)[C@@H]3O[C@H]3O[C@@H](CN)[C@@H](O)[C@H](O)[C@H]3N)cc2)c2cc(N)ccc2c2ccc(N)cc21`, the Ka came out at 1 ×10⁶ /M in assay [1], 4.8 ×10¹⁰ /M in [2] and 2.1 ×10⁹ /M in [6]. Besides, the Tm in assay [8] is 79.8 °C; in assay [3], 90.5 °C; in assay [4] it was 77 °C; in assay [5], 66.2 °C; in assay [12], 76.1 °C; in the assay on DNA [17], more than 95 °C. In addition, the Tm in assay [18] was more than 95 °C; in [19], 82.4 °C; in assay [20] it was 75.9 °C. The ΔTm in [9] is 7.7 °C; in assay [10], 8.1 °C; in [11] it was 20.1 °C; in assay [13] it was 46.9 °C; in the assay with DNA [14], more than 8.1 °C; in assay [15], 34.3 °C. For the same molecule, the shift in melting temperature (ΔTm) in assay [16] is 7.4 °C; in assay [21], 7.7 °C.
